Data: ChEMBL document CHEMBL1154198, “Chemical genetics of Plasmodium falciparum” (Nature, 2010)

Key:
Plasmodium falciparum [1] = experiment: ST_JUDE: Cytotoxicity against Plasmodium falciparum SB-A6; assay type: functional, organism-based
Plasmodium falciparum [2] = experiment: ST_JUDE: Cytotoxicity against Plasmodium falciparum V1/S; assay type: functional, organism-based
[3] = ST_JUDE: Cytotoxicity using luciferase to measure ATP as an indicator of the viability of human foreskin fibroblast cells (BJ); assay type: toxicity, cell-based
Plasmodium falciparum [4] = experiment: ST_JUDE: Cytotoxicity against Plasmodium falciparum Dd2; assay type: functional, organism-based
Plasmodium falciparum [5] = experiment: ST_JUDE: Plasmodium falciparum K1 EC50 (uM) as measured by SYBR green dye; assay type: functional, organism-based
Plasmodium falciparum [6] = experiment: ST_JUDE: Plasmodium falciparum 3D7 EC50 (uM) as measured by SYBR green dye; assay type: functional, organism-based
[7] = ST_JUDE: Cytotoxicity using luciferase to measure ATP as an indicator of the viability of human Burkitt''s lymphoma lymphoblast cells (Raji); assay type: toxicity, cell-based
Trypanosoma brucei = experiment: ST_JUDE: Cytotoxicity using luciferase to measure ATP as an indicator of the viability of Trypanosoma brucei; assay type: functional, organism-based
Plasmodium falciparum [8] = experiment: ST_JUDE: Cytotoxicity against Plasmodium falciparum 3D7; assay type: functional, organism-based
How it was run: (§1)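 Asexual P. falciparum grown in human erythrocytes, exposed to compounds for 72 h, and growth read as the DNA quantity in treated versus control cultures. Dose-response run at 12 concentrations from 10 μM to 5 nM.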

Plasmodium falciparum [9] = experiment: ST_JUDE: Cytotoxicity against Plasmodium falciparum K1; assay type: functional, organism-based; how it was run: as §1
Leishmania major = experiment: ST_JUDE: Cytotoxicity using Alamar Blue to measure viability of Leishmania major; assay type: functional, organism-based
How it was run: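 L. major promastigotes; drug susceptibility read with Alamar Blue.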

[10] = ST_JUDE: Cytotoxicity using luciferase to measure ATP as an indicator of the viability of human epithelial hepatocellular carcinoma cells (HepG2); assay type: toxicity, cell-based
Toxoplasma gondii = experiment: ST_JUDE: Growth inhibition of to Toxoplasma gondii, in human U-2OS cells, as measured by luciferase.; assay type: functional, organism-based; settings: RH, U2OS
How it was run: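 T. gondii parasites engineered to express luciferase; drug sensitivity read by luminescence.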

[11] = ST_JUDE: Cytotoxicity using luciferase to measure ATP as an indicator of the viability of human epithelial embryonic kidney cells (HEK293); assay type: toxicity, cell-based
Plasmodium falciparum [12] = experiment: ST_JUDE: Cytotoxicity against Plasmodium falciparum W2; assay type: functional, organism-based
Plasmodium falciparum [13] = experiment: ST_JUDE: Cytotoxicity against Plasmodium falciparum D10 transfected with yeast DHOD; assay type: functional, organism-based

Row | SMILES | EC50 (Plasmodium falciparum [1]) | EC50 (Plasmodium falciparum [2]) | EC50 [3] | EC50 (Plasmodium falciparum [4]) | EC50 (Plasmodium falciparum [5]) | EC50 (Plasmodium falciparum [6]) | EC50 [7] | EC50 (Trypanosoma brucei) | EC50 (Plasmodium falciparum [8]) | EC50 (Plasmodium falciparum [9]) | EC50 (Leishmania major) | EC50 [10] | EC50 (Toxoplasma gondii) | EC50 [11] | EC50 (Plasmodium falciparum [12]) | EC50 (Plasmodium falciparum [13])
1 | CN(C(=O)c1cc2c(s1)-c1ccccc1S(=O)(=O)C2)c1cccc(C(F)(F)F)c1 | 414 nM | 684 nM | > 40800 nM | 335 nM | 1250 nM | 744 nM | > 40800 nM | 18100 nM | 350 nM | 356 nM | > 17500 nM | > 40800 nM | > 22400 nM | > 40800 nM | 116 nM | 431 nM
2 | CO/C(O)=C1\C(C)=NC2=C(C(=O)CC(c3ccc(OC)c(OC)c3)C2)C1c1ccccc1C (stereo not drawn) | 176 nM | 254 nM | > 41400 nM | 577 nM | 117 nM | 424 nM | > 41400 nM | 17000 nM | 309 nM | 220 nM | > 17700 nM | > 41400 nM | > 22700 nM | > 41400 nM | 225 nM | 196 nM
3 | O=[N+]([O-])c1ccc(S(=O)(=O)N2CCN(C(=S)NCc3ccco3)CC2)cc1 | 289 nM | 269 nM | > 31700 nM | 123 nM | 132 nM | 185 nM | > 31700 nM | > 30400 nM | 261 nM | 252 nM | > 13600 nM | > 31700 nM | > 17400 nM | > 31700 nM | 300 nM | 316 nM
4 | CCOc1ccc(N(C(C)=O)C2=C(N3CCOCC3)C(=O)c3ccccc3C2=O)cc1 | 58.4 nM | 51.5 nM | 9600 nM | 487 nM | 221 nM | 54.7 nM | 4570 nM | 2960 nM | 69 nM | 100 nM | > 15900 nM | 6000 nM | 5190 nM | 13100 nM | 1880 nM | 26.6 nM
5 | CCOC(=O)C1=C(C)N=c2s/c(=C/c3ccccc3O)c(=O)n2C1c1ccccc1 (stereo not drawn) | 513 nM | > 9410 nM | > 36600 nM | 2180 nM | 390 nM | > 15000 nM | > 36600 nM | 6970 nM | 317 nM | 343 nM | > 15700 nM | > 36600 nM | > 20100 nM | > 36600 nM | 2210 nM | 486 nM
6 | COc1ccc(NC(=O)C2c3ccccc3C(=O)N(CC(C)C)C2c2cccs2)cc1 (stereo not drawn) | 370 nM | 416 nM | > 47700 nM | 255 nM | 120 nM | 102 nM | > 47700 nM | 7550 nM | 217 nM | 196 nM | > 20400 nM | > 47700 nM | > 26100 nM | > 47700 nM | > 12300 nM | 329 nM
7 | Oc1ccc(Br)cc1CN1CCN(Cc2cccc(F)c2)CC1 | 1740 nM | 723 nM | > 31800 nM | 1500 nM | 1300 nM | 3510 nM | > 31800 nM | 25800 nM | 1560 nM | 656 nM | > 13600 nM | > 31800 nM | > 17400 nM | > 31800 nM | 1740 nM | 1500 nM
8 | OC(CNC1CCCC1)Cn1c2ccc(Cl)cc2c2cc(Cl)ccc21 (stereo not drawn) | 635 nM | 690 nM | > 24300 nM | 253 nM | 146 nM | 990 nM | 10900 nM | 2020 nM | 576 nM | 258 nM | > 10400 nM | 8670 nM | > 13300 nM | 20500 nM | 572 nM | 652 nM
9 | Cc1cccc(N2CCN(Cc3ccccc3O)CC2)c1C | 29.5 nM | 403 nM | > 32700 nM | 626 nM | 531 nM | 1070 nM | > 32700 nM | > 31300 nM | 976 nM | 355 nM | > 14000 nM | > 32700 nM | > 17900 nM | > 32700 nM | 951 nM | 813 nM
10 | CCOc1ccc(/C=C/c2nc(=O)c3ccccc3o2)cc1 | > 10200 nM | 601 nM | > 39900 nM | 307 nM | 128 nM | 188 nM | > 39900 nM | > 38300 nM | 345 nM | 392 nM | > 17100 nM | > 39900 nM | 273 nM | > 39900 nM | 73.1 nM | > 10200 nM
11 | Cc1cc(C)nc(/N=C(\N)Nc2ccccc2O)n1 | 2180 nM | 978 nM | > 34200 nM | 908 nM | 497 nM | 594 nM | > 34200 nM | > 32800 nM | 1430 nM | 560 nM | > 14600 nM | > 34200 nM | > 18700 nM | > 34200 nM | 5710 nM | 2880 nM
12 | CCOc1cc(C2CC(=O)NC3=C2C(=O)CC(c2ccccc2Cl)C3)cc(Cl)c1O (stereo not drawn) | 1150 nM | 1080 nM | > 43200 nM | 1020 nM | 212 nM | 500 nM | > 43200 nM | 19700 nM | 890 nM | 916 nM | > 18500 nM | > 43200 nM | > 23700 nM | > 43200 nM | 860 nM | 1210 nM
13 | COc1cc(C2CC(=O)NC3=C2C(=O)CC(c2ccccc2Cl)C3)cc(Br)c1O (stereo not drawn) | 2450 nM | 2730 nM | > 54200 nM | 1910 nM | 945 nM | 1280 nM | > 54200 nM | 16400 nM | 1860 nM | 1910 nM | > 23200 nM | > 54200 nM | > 29700 nM | > 54200 nM | 1060 nM | 1930 nM
